pIC50: −log10 of the molar value.
Target: Hypoxia-inducible factor 1-alpha (Homo sapiens, UniProt Q16665)
Experiment: Inhibition of HIF1alpha transcriptional activity in hypoxia-induced human HCCLM3 cells co-transfected with luciferase reporter plasmid containing five copies of HREs and pRL-SV40 plasmid encoding Renilla luciferase incubated with compound under normoxia for 1 hr followed by hypoxia induction and measured after 24 hrs by HRE-dependent dual luciferase reporter gene assay
Outline: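 LM3 cells co-transfected with firefly luciferase reporter carrying five HRE copies plus pRL-SV40 Renilla plasmid; after transfection treated and kept under hypoxia; firefly luminescence normalized to Renilla. Single-point inhibition rate at 10 μM; IC50 for selected compounds.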

Sequence of Hypoxia-inducible factor 1-alpha (Q16665 whole entry): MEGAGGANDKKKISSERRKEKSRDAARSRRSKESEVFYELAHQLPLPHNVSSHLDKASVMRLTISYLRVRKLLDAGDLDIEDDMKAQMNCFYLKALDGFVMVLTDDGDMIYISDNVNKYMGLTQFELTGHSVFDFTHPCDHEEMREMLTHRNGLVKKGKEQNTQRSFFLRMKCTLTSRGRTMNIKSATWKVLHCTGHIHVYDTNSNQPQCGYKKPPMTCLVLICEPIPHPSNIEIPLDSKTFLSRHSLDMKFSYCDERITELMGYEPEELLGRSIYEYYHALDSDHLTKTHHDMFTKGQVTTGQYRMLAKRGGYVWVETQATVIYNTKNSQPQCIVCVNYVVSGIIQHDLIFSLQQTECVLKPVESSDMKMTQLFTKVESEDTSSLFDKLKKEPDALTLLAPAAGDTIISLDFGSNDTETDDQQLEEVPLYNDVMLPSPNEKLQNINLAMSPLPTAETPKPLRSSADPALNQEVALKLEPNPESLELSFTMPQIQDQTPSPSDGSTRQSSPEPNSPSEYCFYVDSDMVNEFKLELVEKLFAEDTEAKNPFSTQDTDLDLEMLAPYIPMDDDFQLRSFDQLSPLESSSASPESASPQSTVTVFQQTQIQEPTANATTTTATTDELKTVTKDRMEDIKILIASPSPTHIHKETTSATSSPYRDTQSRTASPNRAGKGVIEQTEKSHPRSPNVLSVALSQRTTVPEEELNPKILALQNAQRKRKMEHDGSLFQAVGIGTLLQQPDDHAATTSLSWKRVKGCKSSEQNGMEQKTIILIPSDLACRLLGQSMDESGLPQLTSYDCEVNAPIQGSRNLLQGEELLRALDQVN

pIC50	Structure (SMILES)
5.37	O=C(NCCc1ccccc1F)c1ccc(-c2ccoc2)cn1
4.94	Nc1ccc(CCNC(=O)c2ccc(-c3ccccc3)cn2)cc1
5.54	O=C(NCCc1ccccc1Cl)c1ccc(-c2ccccc2)cc1
5.01	O=C(NCCc1ccccc1Cl)c1ccc(-c2ccccc2)cn1
5.85	O=C(NCCc1ccccc1F)c1ccc(-c2ccsc2)cn1
5.07	N#Cc1ccccc1-c1ccc(C(=O)NCCc2ccccc2F)nc1
4.25	Cc1nc(C(=O)NCCc2ccccc2)cs1
5.51	COC(=O)c1ccc(O)c(NC(=O)COc2ccc(C34CC5CC(CC(C5)C3)C4)cc2)c1
5.67	O=C(NCCc1ccccc1F)c1ccc(-c2ccccc2F)cn1
5.01	O=C(NCCc1cccc(Cl)c1)c1ccc(-c2ccccc2)cn1
5.00	O=C(NCCc1ccncc1)c1nccc(-c2ccccc2)n1
5.61	O=C(NCCc1ccccc1F)c1ccc(-c2cccs2)cn1
6.49	COc1ccccc1-c1ccc(C(=O)NCCc2ccccc2F)nc1
5.34	O=C(NCCc1ccccc1)c1ccc(-c2ccccc2)cn1
5.14	O=C(NCCc1ccncc1)c1nnc(-c2ccccc2)o1
6.03	O=C(NCCc1ccccc1F)c1ccc(-c2ccccc2)cn1
4.86	O=C(NCCc1ccncc1)c1ccc(-c2ccccc2)cn1
